Source: ChEMBL document CHEMBL1122616, “Latent inhibitors of aldehyde dehydrogenase as alcohol deterrent agents” (J Med Chem, 1984)

Target: T1, Aldehyde dehydrogenase 1A1 (Rattus norvegicus) (UniProt P51647)
T1 sequence (whole entry): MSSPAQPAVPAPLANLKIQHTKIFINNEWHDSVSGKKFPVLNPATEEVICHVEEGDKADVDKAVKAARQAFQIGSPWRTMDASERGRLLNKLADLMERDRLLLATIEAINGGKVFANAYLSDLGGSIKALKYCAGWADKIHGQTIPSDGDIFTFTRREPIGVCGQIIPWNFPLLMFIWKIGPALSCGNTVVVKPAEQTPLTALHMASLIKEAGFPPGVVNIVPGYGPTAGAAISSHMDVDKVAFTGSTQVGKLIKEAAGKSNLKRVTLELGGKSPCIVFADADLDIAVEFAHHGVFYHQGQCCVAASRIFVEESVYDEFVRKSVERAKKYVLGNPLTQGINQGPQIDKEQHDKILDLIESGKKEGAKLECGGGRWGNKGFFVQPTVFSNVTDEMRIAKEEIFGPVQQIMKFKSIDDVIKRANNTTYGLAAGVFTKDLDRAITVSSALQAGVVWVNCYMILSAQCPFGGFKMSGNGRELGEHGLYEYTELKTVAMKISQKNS
Assay: Evaluated in vivo for inhibition of liver mitochondrial aldehyde dehydrogenase activity 2 hour after administering into rats, at a dose of 1.25 mmol/kg
Assay type: organism-based
Details: scale: nmol of acetaldehyde(AcH) oxide per minute per mg of protein
Outline: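 Rats given 1.25 mmol/kg ip; controls given saline. Killed 2 h later. Intact liver mitochondria prepared at 0 °C and kept cold until assay. After 5-min preincubation at 38 °C, 200 nmol AcH added. Quenched after 5 min with HClO₄. Activity given as nmol AcH oxidized/min/mg protein (Lowry), mean ± SEM.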

Activity	SMILES
2.68	c1ccc(CNC2CC2)cc1
3.48	CN(Cc1ccccc1)C1CC1
